Assay results collected from several papers.
Compare with care: the assays were run in different laboratories.
RET V804M: Proto-oncogene tyrosine-protein kinase receptor Ret (RET, Homo sapiens, UniProt P07949, V804M)
RET V804L: Proto-oncogene tyrosine-protein kinase receptor Ret (RET, Homo sapiens, UniProt P07949, V804L)
RET M918T: Proto-oncogene tyrosine-protein kinase receptor Ret (RET, Homo sapiens, UniProt P07949, M918T)
RET: Proto-oncogene tyrosine-protein kinase receptor Ret (RET, Homo sapiens, UniProt P07949)

Cc1c(NC(=O)c2cc(C(N)=O)nc3cc(F)ccc23)c(C(F)(F)F)nn1Cc1ccc(C(C)(C)C)cc1 — remaining binding (RET V804M; cell-free assay, competition with immobilised ligand; 1 µM): 100%
COc1cc(-c2cc(-c3ccc(N4CCNCC4)cc3)cnc2N)cc(OC)c1OC — inhibition (RET V804L; enzyme activity, inhibitor; 1 µM): 5%
CS(=O)(=O)N1CCCC(NC(=O)[C@H](CCC2CCCCC2)NC(=O)c2ccc(CNC(=O)c3cnc4ccccn34)cc2)C1 (stereo partly drawn) — remaining binding (RET M918T; cell-free assay, competition with immobilised ligand; 0.1 µM): 93%
CO[C@]1(C(=O)N[C@@H](C)c2ccc(-n3cc(F)cn3)nc2)CC[C@H](c2nc(C)cc(Nc3cc(C)[nH]n3)n2)CC1 — ΔTm (RET V804M; thermal stability, DSF; 10 µM): 8.7 °C
CS(=O)(=O)CCNCc1ccc(-c2ccc3ncnc(Nc4ccc(OCc5cccc(F)c5)c(Cl)c4)c3c2)o1 — remaining signal (RET; cell-free assay; 0.5 µM): 99.8%
CC(=O)Nc1cccc2c1CCN(C(=O)CCNC(=O)c1ccsc1)C2 — remaining activity (RET; enzyme activity, inhibitor, radiometric; 10 µM): 90.8%
CC/C(=N\NC(=O)NCc1cccc(O)c1)c1ccc(O)c(C)c1O — inhibition (RET M918T; enzyme activity, inhibitor; 0.1 µM): 1.1%
O=C(N1CCS(=O)(=O)CC1)N1C[C@H](c2ccc(OC(F)(F)F)cc2)C[C@H](c2nc(C3CC3)no2)C1 — remaining binding (RET V804L; cell-free assay, competition with immobilised ligand; 1 µM): 99%
N[C@H]1CCN(c2nccc(-c3cnn4ncccc34)n2)C1 — remaining binding (RET V804L; binding; 1 µM): 93%
Nc1ncnc2occ(-c3ccc(NC(=O)Nc4cc(C(F)(F)F)ccc4F)cc3)c12 — remaining signal (RET V804L; cell-free assay; 20 µM): 0%
COc1cccc(Nc2nc(C)c(C(=O)Nc3ccc4c(c3)OCO4)s2)c1 — remaining activity (RET; enzyme activity, inhibitor, radiometric; 0.1 µM): 129%
CCCOc1ccc(OC)c(F)c1C(=O)c1ccc(C(=O)N[C@@H]2CNC[C@H]2NC(=O)c2ccc3[nH]ncc3c2)cc1 — remaining activity (RET V804M; enzyme activity, inhibitor; 10 µM): 4%
CCOCCn1cc(C(=O)Nc2ccc(-n3nc(-c4cccnc4)cc3C(F)(F)F)cn2)ccc1=O — remaining binding (RET; cell-free assay, competition with immobilised ligand; 1 µM): 83%
CN(C)c1ncc(F)c(-c2cnn3ncccc23)n1 — remaining binding (RET M918T; binding; 1 µM): 96%
COc1cc2c(N3CCN(C(=O)Nc4ccc(OC(C)C)cc4)CC3)ncnc2cc1OCCCN1CCCCC1 — remaining signal (RET; cell-free assay; 0.5 µM): 91.5%
Cc1cc(NC(=O)c2cccc3cc(-c4cccc5[nH]nc(N)c45)ccc23)ccc1F — activity vs control (RET; enzyme activity, inhibitor; 0.1 µM): 37%
Cc1ccc(-c2nn3c(=O)cc(CNC(=O)Nc4ccc(C)c(Cl)c4)nc3s2)cc1 — remaining activity (RET; enzyme activity, inhibitor, radiometric; 0.1 µM): 116%
COc1ccc2c(c1)O[C@H](c1ccc(OC)c(OC)c1)C[C@@H]2NC(=O)C1(c2ccc3c(c2)OC(F)(F)O3)CC1 — remaining binding (RET V804M; cell-free assay, competition with immobilised ligand; 1 µM): 100%
Cc1cccc(NC(=O)CNC(=O)c2ccccc2NS(=O)(=O)c2ccc3[nH]c(=O)[nH]c3c2)c1C — remaining activity (RET; enzyme activity, inhibitor, radiometric; 0.1 µM): 114%
Cc1cnc(NC2CCOCC2)nc1-n1cnc(C(=O)NC(CN)c2cc(F)cc(Cl)c2)c1 (stereo not drawn) — remaining activity (RET; enzyme activity, inhibitor, radiometric; 1 µM): 111%
CN(C)c1nccc(-c2cnn3ncccc23)n1 — remaining binding (RET M918T; binding; 1 µM): 97%
O=c1nc(-c2ccccn2)sc2ccccc12 — remaining binding (RET V804M; binding, competition with immobilised ligand; 1 µM): 100%
CCN(CC)CCNC(=O)c1c(C)[nH]c(/C=C2\C(=O)Nc3ccc(F)cc32)c1C — remaining signal (RET; cell-free assay; 0.5 µM): 3.43%
COc1ccc(CN2C3CC2CN(c2ccc(-c4cc(OCC(C)(C)O)cn5ncc(C#N)c45)cn2)C3)cn1 — ΔTm (Proto-oncogene tyrosine-protein kinase receptor Ret (RET, Homo sapiens, UniProt P07949, L760A); thermal stability, DSF; 10 µM): 8.7 °C
CN(c1nccc(-c2cnn3ncccc23)n1)C1CC1 — remaining binding (RET V804M; binding; 1 µM): 100%
O=C1NC(c2ccccn2)Sc2ccccc21 (stereo not drawn) — remaining binding (RET V804M; cell-free assay, competition with immobilised ligand; 1 µM): 86%
COc1cc2ncnc(Nc3ccc(Oc4ccccc4)c(C)c3C)c2cc1OC — inhibition (RET; enzyme activity, inhibitor; 1 µM): 17%
CC(=O)OCc1cnc(C)c2oc(=Nc3ccc(F)cc3)c(C(=O)Nc3ccc4c(c3)OCO4)cc12 — remaining activity (RET; enzyme activity, inhibitor, radiometric; 0.1 µM): 121%
C=CC(=O)Nc1cc(Nc2nccc(Nc3cc(Cl)c(F)cc3C(C)(C)O)n2)c(OC)cc1N1CC[C@@H](N(C)C)C1 — inhibition (RET; enzyme activity, inhibitor; 1 µM): 1%
Cc1cnn2ncc(-c3ccnc(N(C)C)n3)c2c1 — remaining binding (RET; binding; 1 µM): 69%
COc1cc(NC(=O)Nc2ccc(Br)cc2)cc2sc(NC(=O)c3ccccc3)nc12 — remaining activity (RET; enzyme activity, inhibitor, radiometric; 10 µM): 106%
O=C(NCc1ncc(C(F)(F)F)cc1Cl)c1ccc2c(c1)C1(CCS(=O)(=O)CC1)[C@@H](C1CC1)N2S(=O)(=O)c1ccc(F)cc1 — remaining binding (RET V804M; cell-free assay, competition with immobilised ligand; 1 µM): 100%
C[C@@H]1CCN(c2nccc(-c3cnn4ncccc34)n2)C1 — remaining binding (RET V804M; binding; 1 µM): 88%
Cc1ccc(NC(=O)Nc2cc3c(cc2Oc2ccccc2)n(C)c(=O)n3C)cc1C — remaining activity (RET; enzyme activity, inhibitor, radiometric; 10 µM): 128%
c1cnn2ncc(-c3ccnc(N4CCC45COC5)n3)c2c1 — remaining binding (RET M918T; binding; 1 µM): 97%
COCC(=O)Nc1cc(C(=O)NCCc2cnn(C)c2)cc2ncn(CCc3ccccc3)c12 — remaining activity (RET; enzyme activity, inhibitor, radiometric; 0.1 µM): 118%
